Bioassay records (PubChem)
Shown are actives, neighbours in structure and some others; about 2.3% of the full set was active somewhere.
Diaph inh CS: diaphorase inhibition or chemical oxidation counter-screen; diaphorase resazurin-to-resorufin fluorescence, NADH, 16 min; bacterial (C. kluyveri) enzyme, not human; inhibition, % at 20 µM; hit rate 0.69% among 190,000; AID 1217;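 active = primary screen inhibition at 20 µM above a set limit, cut at about 50% in these data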
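System: Diaphorase enzyme from Clostridium kluyveri | Amount: Enzyme working solution with 0.14 U/mL diaphorase | Benchmarks: No-NADH positive control and DMSO neutral control | Signal: Fluorescence of resorufin formed from resazurin, Ex 544/Em 590 nm | Schedule: 16-min room-temperature incubation before reading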
G6PDH counter: counter-screen for G6PDH assay hits: L. mesenteroides G6PDH inhibition; Purified L. mesenteroides G6PDH, diaphorase/resazurin coupled fluorescence, 45 min; inhibition, % at 5 µM; hit rate 0.12% among 200,000; in the data active = inhibition above about 50%
FLuc act counter: firefly luciferase counter-screen for stimulation assays; ATPlite luciferase biochemical, luminescence, 10 min; 0 = ATP-free wells, 1 = DMSO control; activation factor at 10 µM; 200,000 tested, under 10 active;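 active = luciferase activation factor, scaled between plate controls, of at least 2 with compound at 10 µM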
Target sequence (P08659 whole entry, looked up): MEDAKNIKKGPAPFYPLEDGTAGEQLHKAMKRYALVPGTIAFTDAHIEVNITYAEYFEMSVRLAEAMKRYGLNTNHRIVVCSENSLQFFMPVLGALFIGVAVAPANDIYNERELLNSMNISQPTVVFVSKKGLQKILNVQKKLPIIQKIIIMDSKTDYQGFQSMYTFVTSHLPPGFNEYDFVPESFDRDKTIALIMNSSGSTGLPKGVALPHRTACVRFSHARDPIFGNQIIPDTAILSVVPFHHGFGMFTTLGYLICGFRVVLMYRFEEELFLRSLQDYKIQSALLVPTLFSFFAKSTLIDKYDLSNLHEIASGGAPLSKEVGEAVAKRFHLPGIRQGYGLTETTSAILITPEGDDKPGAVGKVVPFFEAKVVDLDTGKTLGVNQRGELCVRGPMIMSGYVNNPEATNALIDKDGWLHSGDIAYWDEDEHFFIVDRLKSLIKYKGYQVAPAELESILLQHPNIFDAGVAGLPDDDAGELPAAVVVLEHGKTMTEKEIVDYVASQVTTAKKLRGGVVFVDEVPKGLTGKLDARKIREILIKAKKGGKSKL
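Material: Luciferase/luciferin reagent mix | Doses: Test compounds dosed from 2 mM stocks in 100% DMSO | Timing: 10 min incubation after luciferase reagent addition, room temperature | Measured by: Luminescence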
FLuc inh counter: Photinus pyralis luciferase inhibition counter-screen; AID 1006; ATPLite firefly luciferase biochemical luminescence, 10 min; P08659; hit rate 1.5% among 200,000; inhibition, % at 10 µM;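 active = inhibition above about 50% when tested at 10 µM, limit read from the data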
Diaph act CS: counter-screen for diaphorase-based assays: diaphorase activators and chemical reducers; Diaphorase/resazurin coupled assay, resorufin fluorescence, 16 min; hits give high values; 1 = vehicle wells, 0 = NADH-free wells; activation factor at 20 µM; hit rate 0.005% among 190,000; AID 1229;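 active = diaphorase activity raised at least twofold by the compound at 20 µM; inactive = activation factor below 2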
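Material: Clostridium kluyveri diaphorase, purified enzyme; Quantity: enzyme 0.07 U/mL final; Medium: HEPES pH 7.4 buffer with MgCl2 and Tween 20; Dosing: single compound dose of 20 µM, 1% DMSO final; Schedule: 16 min reaction at room temperature; Measured by: red resorufin fluorescence at 544/590 nm excitation/emission.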
Hits are given with their value; 0 = inactive.

SMILES	Diaph inh CS	G6PDH counter	FLuc act counter	FLuc inh counter	Diaph act CS
Cc1ccc(C(=O)NC(=S)/C=C2\N(C)c3ccccc3C2(C)C)cc1	67	0	0	0	0
N/C(=N\OC(=O)c1cccc(F)c1)c1ccccc1	0	0	0	91	0
Cc1cc(C)n(C(=O)/C(C#N)=N/Nc2cc(Cl)cc(Cl)c2)n1	0	0	0	0	0
O=c1cc(-c2ccc(O)c(O)c2)oc2cc(O)c(C3OC(CO)C(O)C(O)C3O)c(O)c12 (configuration not stated)	60	0	0	0	0
O=C(C1CCCO1)N1CCN(Cc2c(O)ccc3ccccc23)CC1 (configuration not stated)	56.3	0	0	0	0
Cc1sc(=NC(=O)c2ccco2)n(C)c1-c1ccccc1	0	0	0	91	0
CCNC(=S)N/N=C/c1cccc(OCc2c(F)cccc2Cl)c1	0	0	0	0	0
O=C(NC(=S)Nc1nc2ccc(F)cc2s1)c1ccco1	0	0	0	86	0
Clc1ccccc1-c1nc(-c2cccnc2)no1	0	0	0	74	0
Cc1ccc(C(=O)N/N=C2\CCc3ccccc32)c(C)c1	0	0	0	62.1	0
CC(=O)Nc1sc2c(c1C(N)=O)CCC2	0	0	0	0	0
O=C(N/N=C/c1ccc(Br)o1)c1cccnc1	0	0	0	0	0
CC1=C(CC(=O)c2ccc(Cl)cc2)C(=O)c2ccccc2C1=O	0	56	0	0	0
Cc1nn(-c2cccc(C(F)(F)F)c2)c(Cl)c1/C=N/Nc1cccc(C(=O)O)c1	0	0	0	0	0
CCOc1ccc(-n2c(C)cc(/C=C3/C(=N)N4C(=NC3=O)SN=C4S(C)(=O)=O)c2C)cc1	0	0	0	0	0
Cc1ccc(N)c2c1OCCC2=O	57	0	0	0	0
CC(C)(C)c1ccc(OCC(=O)N/N=C/c2ccc(N3CCOCC3)cc2)cc1	0	0	0	0	0
Cc1ccc(NC(=O)CCNCc2ccco2)cc1S(=O)(=O)N(C)C	0	0	0	79	0
CCC(=O)NC(c1cccs1)c1ccc2cccnc2c1O (configuration not stated)	58.4	0	0	0	0
COc1ccc(-c2cn3cc(C)ccc3n2)cc1F	0	0	0	93	0
O=[N+]([O-])c1ccccc1-c1ccc(C(=S)N2CCCC2)o1	53	0	0	0	0
CCN(CC)c1ccc(C(=O)O)cc1	0	0	0	0	0
Cc1ccc(Sc2ncccc2COC(=O)NC(C)C)cc1	0	0	0	0	0
O=c1[nH]c(N/N=C\c2ccc(F)cc2)nc2ccccc12	0	0	0	64	0
Cc1ccc(-c2noc(-c3ccccc3F)n2)cc1	0	0	0	57	0
SMILES	Diaph inh CS	G6PDH counter	FLuc act counter	FLuc inh counter	Diaph act CS
CCCCC(=O)Nc1sc2c(c1C(=O)OCC)CCC(C=O)=C2Cl	0	0	0	0	0
COc1cc(C(=O)NC(=S)NNC(=O)c2cnccn2)cc(OC)c1OC	51	0	0	0	0
COC(=O)/C(C#N)=C1/C=Cc2ccccc2N1	0	0	0	0	0
c1ccc2c(c1)CCN(c1nc3cc4c(cc3s1)OCO4)C2	0	0	0	69	0
Cc1ccccc1-c1nsc(SCC(=O)c2ccc(Cl)cc2)n1	0	0	0	0	0
CC1CCc2nc3sc4c(c3c(N)c2C1)CCCC4 (configuration not stated)	0	0	0	0	0
Cc1ccc(C=Nc2ccccc2C(N)=O)cc1	0	0	0	0	0
O=C(Nc1cc2ccccc2oc1=O)c1ccccc1	0	0	0	67	0
Cc1nc2oc3c(NCC4CCCO4)ncnc3c2c2c1COC(C)(C)C2 (configuration not stated)	0	0	0	0	0
CC(=C/c1ccccc1)/C=N/n1c(-c2ccncc2)n[nH]c1=S	65.7	0	0	0	0
N=C1/C(=C\c2ccc(SCc3ccccc3)o2)C(=O)N=C2SC=NN12	0	0	0	0	0
Cc1cccc(-n2nc(C)c3c(C(=O)O)cc(-c4cccs4)nc32)c1	52	0	0	0	0
Cc1ccc(C(=O)O)cc1NC(=S)NC(=O)c1ccc(-c2ccccc2)cc1	0	0	0	86	0
CCCn1c(C)cc(C(=O)Cn2nnc3ccccc3c2=O)c1C	0	0	0	57	0
O=C(Cc1cccs1)N(Cc1ccco1)C1(C(=O)NC2CCCC2)CCCCC1	0	0	0	0	0
CCC(C)/C(C)=N/NC(=O)c1ccc(COc2ccc(Cl)c(C)c2)cc1 (configuration not stated)	0	0	0	0	0
N#Cc1nc(-c2ccco2)oc1NCCCn1ccnc1	0	0	0	0	0
O=C(/C=C/Sc1ccccc1)c1ccccc1	0	0	0	88	0
Cc1cccc(-n2c3nc(=O)[nH]c(=O)c-3cc3cc([N+](=O)[O-])ccc32)c1	53	0	0	0	0
O=C(O)C1CC(O)CN1C(=O)c1ccco1 (configuration not stated)	0	0	0	0	0
CC(C)C(=O)c1cn(CC(=O)N2CCCc3ccccc32)c2ccccc12	0	0	0	0	0
COc1cccc(NC(=O)c2ccc(NC(=O)C3CC(=O)OC34CCCCC4)cc2)c1 (configuration not stated)	0	0	0	0	0
Cc1ccc(NC(=O)CCNC(=O)c2ccccc2Cl)cc1S(=O)(=O)N(C)C	0	0	0	0	0
Cc1ccc(C)c(C(=O)COC(=O)c2cccc(N3C(=O)c4c(C)nc5ccccc5c4C3=O)c2)c1	0	0	0	60	0
NC(=O)c1ccccc1NC(=O)/C=C/C(=O)O	0	0	0	0	0
SMILES	Diaph inh CS	G6PDH counter	FLuc act counter	FLuc inh counter	Diaph act CS
N#Cc1c(-c2ccc(F)cc2)ccnc1N1CCOCC1	0	0	0	0	0
Cc1cccc(C)c1Nc1nc2ccccc2o1	0	0	0	0	0
CC(=O)c1c(N2CCN(c3ccccn3)CC2)nc(=S)n(-c2ccccc2)c1C	0	0	0	0	0
CCCCCCNC1=NCCS1	0	0	0	0	0
NNC(=O)CNc1ccccc1Cl	54	0	0	0	0
Cc1cccc(N2CSC3=C(C#N)C(c4ccc(C)o4)CC(=O)N3C2)c1 (configuration not stated)	64	0	0	0	0
O=C(Nc1ccc2oc(-c3ccccc3)nc2c1)C1CCCO1 (configuration not stated)	0	0	0	50	0
CCOc1c(O)ccc(/C=C2\SC(=S)NC2=O)c1[N+](=O)[O-]	54	0	0	0	0
Nc1nc2c(Cl)ccc(Cl)c2s1	0	0	0	0	0
CC(C)c1nnc(NC(=O)c2sc3ccccc3c2Cl)s1	0	0	0	64	0
